Laboratory results published in article PMC9063559 (RSC Advances, 2019).
One block for each molecule: values may come before it.

Key:
Type in all cases: cell-based
[1] = tested on: Plasmodium falciparum (NF54 strain); test: in vitro antiplasmodial activity, chloroquine-sensitive NF54 strain; conditions: NF54, read-out: IC50 P. falciparum (NF54 strain)
In short: (§1)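 Test compounds were run in vitro in parallel against P. falciparum NF54 and K1, T. cruzi Tulahuen C4 amastigotes, T. b. rhodesiense STIB 900 trypomastigotes, L. donovani MHOM-ET-67/L82 amastigotes and rat L6 skeletal myoblasts. Each IC50 is the mean of two independent assays, with individual values within a factor of 2. Selectivity index = L6 IC50 ÷ P. falciparum IC50 for the respective strain.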

[2] = tested on: Trypanosoma brucei rhodesiense (STIB 900 strain, trypomastigotes); test: in vitro activity against Trypanosoma brucei rhodesiense; conditions: RHODESIENSE|STIB900, read-out: IC50 T. brucei rhodesiense
In short: as §1

[3] = tested on: Leishmania donovani (MHOM-ET-67/L82, amastigotes); test: in vitro activity against Leishmania donovani; conditions: read-out: IC50 L. donovani
In short: as §1

[4] = cytotoxicity against mammalian host cells; conditions: rat, rat skeletal myoblast L6 cells
In short: as §1

Structure (SMILES): C[C@@H]1CC[C@H]2[C@@H](C)C(=O)O[C@@H]3O[C@@]4(C)CC[C@@H]1[C@]32OO4 [Artemisinin]
IC50 [1]: 0.021 µM

Structure (SMILES): Nc1nc(N)nc(Nc2ccc([As]3SCC(CO)S3)cc2)n1 (stereo not shown) [Melarsoprol]
IC50 [2]: 0.03 µM

IC50 [3]: 1.08 µM
Structure (SMILES): CCCCCCCCCCCCCCCCOP(=O)([O-])OCC[N+](C)(C)C [Miltefosine]

Structure (SMILES): COc1cc([C@@H]2c3cc4c(cc3[C@H](O)[C@H]3COC(=O)[C@H]23)OCO4)cc(OC)c1OC [Podophyllotoxin]
IC50 [4]: 0.0096 µM
